# Source: publication PMC8266733 (Acta physiologica (Oxford, England), 2021)
# “Also recorded” adds a separate entry of the source.
# What was measured:
# [1] = test system: Hela-Parkin or Hela-Parkin/USP30 cells
# [2] = molecular target: T1, USP30 (Homo sapiens, UniProt Q70CQ3); assay: TOM20 ubiquitination and turnover; assay type: cell-based
# T1 sequence (Q70CQ3 1-517): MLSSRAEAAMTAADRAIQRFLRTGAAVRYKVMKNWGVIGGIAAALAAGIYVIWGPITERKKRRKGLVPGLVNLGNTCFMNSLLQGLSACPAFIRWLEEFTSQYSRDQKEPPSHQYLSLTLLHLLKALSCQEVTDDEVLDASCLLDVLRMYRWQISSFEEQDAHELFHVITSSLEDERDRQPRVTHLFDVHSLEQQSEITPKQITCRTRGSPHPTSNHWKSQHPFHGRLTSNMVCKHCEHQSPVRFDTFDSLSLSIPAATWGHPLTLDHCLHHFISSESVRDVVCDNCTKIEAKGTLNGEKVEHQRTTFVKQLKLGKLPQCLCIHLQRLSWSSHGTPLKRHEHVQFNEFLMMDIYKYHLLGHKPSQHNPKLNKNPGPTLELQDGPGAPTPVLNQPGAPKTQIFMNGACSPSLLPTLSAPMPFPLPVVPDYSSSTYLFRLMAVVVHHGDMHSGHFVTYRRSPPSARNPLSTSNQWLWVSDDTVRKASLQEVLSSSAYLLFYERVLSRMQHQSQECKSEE
# Outline: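 HeLa-Parkin cells, with or without lentivirally expressed Myc-USP30, were pretreated with test compound at several concentrations. They were then exposed to 5 μM oligomycin plus 5 μM antimycin A for up to 18 h, with 10 μM QVD during 18 h exposures. RIPA lysates (pH 8.0, on ice) were immunoblotted for ubiquitinated TOM20, TOM20, TOM40 and TIM23 with infrared detection. Three independent experiments.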
# [3] = test system: HeLa-Parkin cells expressing USP30; assay: FACS analysis of A/O-induced mitophagy using mt-Keima fluorescence; assay type: cell-based
# Outline: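 HeLa-Parkin and HeLa-Parkin cells with lentivirally expressed Myc-USP30, stably expressing mt-Keima, grown in DMEM/10% FBS. Pretreated with DMSO or test compound at 3 μg/ml, then exposed to 1 μM oligomycin plus 1 μM antimycin A for 1.5 h (legend: 2 h). Cells were trypsinized, PBS-washed and resuspended in PBS. Flow cytometry scored cells with lysosomal (pH 4) mt-Keima.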
# [4] = test system: Hela cells, Hela cells expressing YFP-Parkin and PINK1 KO Hela cells expressing YFP-Parkin; assay type: cell-based
# Outline: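 Parental HeLa, HeLa stably expressing YFP-Parkin, and PINK1 KO HeLa expressing YFP-Parkin were pretreated with test compound at 1 or 3 μg/ml. They were then given 5 μM oligomycin plus 5 μM antimycin A; the 18 h exposure included 10 μM QVD. Cells were lysed on ice in RIPA buffer (pH 8.0, protease inhibitors) and blotted for TOM20 ubiquitination, TOM20 and NDP52. Infrared secondaries were imaged; three independent experiments.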
# [5] = test system: Hela-Parkin and Hela-Parkin cells expressing USP30; assay: Seahorse assay of oxygen consumption; assay type: cell-based; conditions: 24 h of ST-539 treatment at high dose
# [6] = test system: WT and Mfn2−/− MEF cells; assay: Mitochondrial morphology by confocal microscopy; assay type: cell-based, mouse; conditions: 3 or 10 μg/ml ST-539, 24 h
# [7] = Plasma pharmacokinetics after i.p. injection, LC-MS/MS; assay type: in vivo; conditions: 25 mg/kg i.p., mice
# Outline: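 Adult male mice were dosed once at 25 mg/kg i.p. with test compound in 1% DMSO/sesame oil. Serial blood was taken at 0.083, 0.25, 0.5, 1, 2, 4 and 8 h, with terminal cardiac puncture at 24 h, into K2EDTA tubes kept on ice. Plasma was frozen at −70 °C and assayed by LC-MS/MS (n=3 per time point). Parameters were derived from the concentration-time curve.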
# [8] = Tissue concentrations 24 hours post-dose, LC/MS/MS; assay type: in vivo; conditions: 25 mg/kg i.p., Male C57BL/6 Mice
# Outline: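 Mice were given a single 25 mg/kg i.p. dose of test compound in 1% DMSO/sesame oil and euthanized at 24 h. Transcardial perfusion preceded brain collection; heart was also harvested. Tissues were rinsed in cold distilled water, blotted dry, weighed and stored on dry ice. Concentrations (ng/g) were measured by LC/MS/MS.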
# [9] = test system: mt-Keima mice; assay: In vivo mitophagy in mt-Keima mice
# Outline: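 mt-Keima mice of both sexes received test compound in 1% DMSO/sesame oil at 25 mg/kg/day i.p. for five doses; controls got vehicle (n=4 control, n=5 treated). In heart and liver sections, mt-Keima was excited sequentially at 458 and 561 nm with 570–695 nm emission. Four images per tissue were averaged and normalized to the control mean (set to one). Heart and liver LC3 I/II were immunoblotted against actin.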
# [10] = test system: mt-Keima mice; conditions: mouse, in vivo
# [11] = molecular target: T1, USP30; conditions: this compound and similar structures; cited from earlier work
smiles,measurement,setting,value
"N#CC(C#N)=NNc1ccc(OC(F)(F)F)cc1 [FCCP, Carbonyl cyanide-p-trifluoromethoxyphenylhydrazone]",TMRM staining (mitochondrial membrane potential),[1],significant loss of staining
CC(C)(C)NS(=O)(=O)c1cccc2c(NC(=O)C(Cc3ccccc3)NC(=O)c3ccccc3)cccc12 (stereo not shown) [ST-539],TIM23 and TOM40 degradation,"[2]; 18h A/O treatment, Hela-Parkin cells overexpressing USP30",restored TIM23 and TOM40 degradation
same,TOM20 ubiquitination versus ST-539 dosage,"[2]; A/O treatment, ST-539 at indicated concentrations",close correlation
same,loss of TOM20 protein level,"[2]; ST-539 at 10 μg/ml, A/O treatment, in the presence of USP30",~ 90%
same,A/O induced mitophagy (lysosomal positive mt-Keima),"[3]; ST-539 3μg/ml prior to A/O, HeLa-Parkin cells expressing USP30",restored A/O induced mitophagy
same,mitophagy in the absence of mitochondrial stress,"[3]; cellular studies, no mitochondrial stress",minimal change
same,A/O induced TOM20 ubiquitination and decline in TOM20 level,"[4]; cells expressing ectopic Parkin and endogenous PINK1, ST-539 1 or 3μg/ml",further potentiated
same,TOM20 ubiquitination independent of PINK1/Parkin,"[4]; long term treatment (18 h), 3μg/ml ST-539, WT Hela or PINK1 KO cells",did not promote TOM20 ubiquitination
same,basal and maximal respiration,[5],slight increase
same,elongation of mitochondria,[6]; Mfn2−/− MEF cells,did not induce the elongation of mitochondria significantly
same,mitochondrial morphology,[6]; wild type MEFs,failed to change the mitochondrial morphology
same,AUC0-inf,[7],4240 ng·h/mL
same,AUC0-last,[7],4162 ng·h/mL
same,Cmax,[7],1427 ng/mL
same,MRT0-inf,[7],4.27 h
same,MRT0-last,[7],3.86 h
same,Tlast,[7],24.0 h
same,Tmax,[7],1.33 h
same,area under the plasma drug concentration-time curve (AUC),[7],~ 4.2 μg•h/ml
same,maximum plasma concentration (Cmax),[7],about 1.4 μg/ml
same,"Tissue concentration, Brain, Mean",[8],17.4 ng/g
same,"Tissue concentration, Heart, Mean",[8],37.0 ng/g
same,LC3-II/LC3-I ratio (LC3 I/II immunoblotting),"[9]; 25mg/kg/day for 5 days, heart versus control hearts",increase; also recorded: increased levels of LC3-II
same,cardiac mitophagy (mt-Keima red signal in the heart tissue),"[9]; 25mg/kg/day i.p. for 5 days, heart",marked induction of the red signal
same,mitophagic flux in the hippocampus of the brain,"[9]; 25mg/kg/day i.p. for 5 days, hippocampus (data not shown)",remains unchanged
same,mitophagic flux in the liver,"[9]; 25mg/kg/day i.p. for 5 days, liver",remains unchanged
same,safety of the current dosage in mice,[10],appears to be safe
same,inhibition of USP30 enzyme function in vitro,[11],selectively inhibit USP30 enzyme function
